High-throughput results from PubChem BioAssay.
A selection: hits, their analogues and other compounds. The true share with any hit is near 1.5%.
Cneo AK release: causes C. neoformans cell lysis; adenylate kinase release luminescence, 4 h; normalised: neutral wells 0, clomiphene wells 100; lysis activity, % at 15 µM; 0.2% of 360,000 active;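 active = mean lysis activity across replicates of at least 80%, whatever share of replicates individually reach that level; inactive = mean lysis activity below 80%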
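Material: C. neoformans cells; Schedule: 4 h static compound exposure, 37 °C, read 1 h post-reagent; Measured by: adenylate kinase release luminescence; Read-out: signal increase indicating cell lysis; Controls: Clomiphene as positive lysis control.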
SUMO Mot1 rescue: inhibitors of SUMOylation pathway: yeast Mot1-301 growth rescue; growth rescue, % at 18.8 µM; AID 2716; 1% of 320,000 active; S. cerevisiae Mot1-301 growth rescue, ATP luminescence, 38.5C; percent above DMSO median, 100 means doubled;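 active = every valid replicate shows activation above 250% relative to neutral control wells; inactive = the rest, any valid replicate at or below 250%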;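 also: OY570 slx delta 5 strain wells were the positive control but not used for scaling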
C2C12 statin: suppression of simvastatin myotoxicity; 0.78% of 330,000 active; rescue of ATP level, % at 7.49 µM; C2C12 myotubes + simvastatin, ATP luminescence, 48 h; scaled: DMSO 0, geranylgeraniol control 100;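 active = mean ATP rescue above about 67%, or every replicate alone reaching that limit, limit read from the data, passing the limit was not always enough; inconclusive = no clear call, values can overlap the other calls; inactive = mean under the limit and some replicate under it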;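 also: myotubes were challenged with 10 µM simvastatin during compound exposure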
The depositor's hits bear a star; ? = inconclusive; nt = not tested or not shown.

SMILES	Cneo AK release	SUMO Mot1 rescue	C2C12 statin
COCC(=O)NC[C@@H]1N[C@@H](CO)[C@H]1c1ccc(C2=CCCC2)cc1	93*	nt	-5
C[C@@H]1CN([C@@H](C)CO)S(=O)(=O)c2ccc(C3=CCCCC3)cc2O[C@H]1CN(C)C(=O)c1ccc(F)cc1	44	nt	-154
CCOC(=O)C1CCN(C2CC(=O)N(c3cccc(Cl)c3)C2=O)CC1 (configuration not stated)	-1	87	0
COCC(=O)Nc1ccc2c(c1)C(=O)N(C)C[C@@H](OC)[C@H](C)CN(Cc1ccccc1)[C@@H](C)CO2	112*	nt	12
COc1ccc(NC(=O)N(C)C[C@@H]2OCCCC[C@@H](C)Oc3ccc(NS(=O)(=O)c4ccc(Cl)cc4)cc3C(=O)N([C@@H](C)CO)C[C@H]2C)cc1	-1	nt	nt
CC(C)(C)OC(=O)NCC1CCC(C(=O)NC[C@H](CC(=O)O)c2ccc(Cl)cc2)CC1 (some centres not stated)	0	336*	7
O=C(c1cc2ccccc2o1)N1CCCCCC1	1	195	1
O=C(COC(=O)c1ccccc1C(=O)c1ccccc1)NCc1ccc(F)cc1	-3	337*	-6
CN(C[C@H]1N[C@@H](CO)[C@H]1c1ccc(-c2cccc(F)c2)cc1)S(C)(=O)=O	99*	nt	1
CS(=O)(=O)Nc1ccc(C(=O)Nc2ccccc2C(=O)N2CCCC2)cc1	12	545*	90*
CC(C)[C@H](C)NC(=O)N(C)C[C@H]1OCc2ccccc2-c2c(n(C)c3ccccc23)C(=O)N([C@@H](C)CO)C[C@H]1C	-1	nt	-12
C[C@@H](NC(=O)C[C@@H]1C[C@@H]2c3cc(NC(=O)CN(C)C)ccc3O[C@@H]2[C@H](CO)O1)c1ccccc1	-4	nt	3
COc1ccc(N2COC3c4cccc5cccc(c45)C32)cc1 (configuration not stated)	4	-23	88*
C[C@@H]1CN([C@H](C)CO)C(=O)c2cccc(NC(=O)c3ccncc3)c2O[C@@H]1CN(C)C(=O)Nc1ccc(F)cc1	0	nt	19
Cc1noc(C)c1NC(=O)N(C)C[C@@H]1OCCCC[C@H](C)Oc2ccc(NC(=O)C3CCCCC3)cc2C(=O)N([C@@H](C)CO)C[C@@H]1C	1	nt	nt
CCS(=O)(=O)Nc1ccc2c(c1)C(=O)N(C)C[C@@H](OC)[C@@H](C)CN(C(=O)C1CC1)[C@H](C)CO2	-2	nt	-8
Cc1ccc(S(=O)(=O)N[C@H]2CC[C@H](CCNC(=O)C3CCC3)O[C@@H]2CO)cc1	-2	nt	7
COc1ccc(S(=O)(=O)N(C)C[C@@H]2Oc3ccc(N(C)C)cc3C(=O)N([C@@H](C)CO)C[C@H]2C)cc1	1	nt	-25
C[C@@H]1CCCCO[C@H](CN(C)C(=O)C2CCCCC2)[C@H](C)CN([C@@H](C)CO)C(=O)c2cc(NS(=O)(=O)c3ccc(F)cc3)ccc2O1	38	nt	nt
C[C@@H]1CCCCO[C@H](CN(C)C(=O)NC2CCCCC2)[C@@H](C)CN([C@H](C)CO)C(=O)c2cc(NC(=O)c3ccncc3)ccc2O1	-3	nt	nt
CC(=O)Nc1cccc(NC(=S)Nc2cccc(Cl)c2Cl)c1	nt	-14	nt
COc1ccc(NC(=O)Nc2ccc3c(c2)C(=O)N([C@@H](C)CO)C[C@H](C)[C@H](CN(C)Cc2ccncc2)OCCCC[C@@H](C)O3)cc1	-3	nt	nt
CC(=O)N(C)C[C@H]1Oc2cc(C#CC(C)(C)O)ccc2S(=O)(=O)N([C@H](C)CO)C[C@@H]1C	-2	nt	-4
CCCNC(=O)Nc1ccc2c(c1)C(=O)N(C)C[C@@H](OC)[C@H](C)CN(C(=O)CC)[C@@H](C)CO2	1	nt	-6
COc1ccc(CCNC(=O)C2CCN(C(=O)c3ccc([N+](=O)[O-])cc3)CC2)cc1	nt	314*	-2
SMILES	Cneo AK release	SUMO Mot1 rescue	C2C12 statin
CC(=O)N[C@@H]1CC[C@@H](CCNC(=O)Nc2ccc(C(F)(F)F)cc2)O[C@@H]1CO	-2	nt	-6
Nc1nn(S(=O)(=O)c2cccc3nsnc23)cc1-c1ccc(Br)cc1	-2	-7	95*
Cc1ccc(-c2nnc(N(C)C(=O)c3cccnc3)s2)cn1	1	41	-1
O=C(Nc1nc(-c2ccccn2)cs1)c1ccc([N+](=O)[O-])o1	0	0	241*
COc1ccccc1CNC(=O)C[C@H]1CC[C@H]2[C@H](COc3ccc(NC(=O)Nc4ccc(F)c(F)c4)cc3C(=O)N2C)O1	0	nt	-13
FC(F)(F)c1nc2nncn2c2c1CCCCC2	3	73	149*
O=C(Nc1ccccc1Oc1cccnc1)C1CCCN(Cc2ccccc2O)C1 (configuration not stated)	0	-22	11
CS(=O)(=O)Nc1ccc2c(c1)[C@H]1C[C@@H](CC(=O)NCC(F)(F)F)O[C@@H](CO)[C@H]1O2	-1	nt	-11
C[C@H](CO)N1C[C@H](C)[C@@H](CN(C)C(=O)Nc2ccc3c(c2)OCO3)Oc2ccc(NS(=O)(=O)c3cccs3)cc2C1=O	100*	nt	-15
Cc1ccc(C(=O)c2cc([N+](=O)[O-])ccc2N2CCOCC2)cc1C	nt	-21	nt
O=C(C[C@@H]1CC[C@@H]2[C@H](COC[C@@H](O)CN2C(=O)Nc2ccc(C(F)(F)F)cc2)O1)NC1Cc2ccccc2C1	-4	nt	-60
C[C@@H]1CN([C@@H](C)CO)C(=O)CCCn2cc(nn2)CO[C@@H]1CN(C)C(=O)NC1CCCC1	117*	nt	1
C[C@@H]1CN([C@H](C)CO)C(=O)c2cc(NC(=O)CCCN(C)C)ccc2O[C@H]1CN(C)C(=O)Nc1ccccc1	45	nt	-13
C[C@@H]1CN([C@H](C)CO)C(=O)c2cc(NC(=O)NC3CCCCC3)ccc2O[C@@H](C)CCCCO[C@@H]1CN(C)S(=O)(=O)c1cn(C)cn1	5	nt	nt
COc1ccc(-n2nc3cc(C)c(N)c(Br)c3n2)cc1	-3	3	129*
N=c1oc2ccccc2cc1-c1nc2ccccc2c(=O)[nH]1	0	8	92*
CN(C)CCCNc1nc(N)c([N+](=O)[O-])c(NCCO)n1	1	374	87*
Cc1ccc(OCC(=O)NCCCNC(=O)c2ccccn2)cc1	-3	124	-5
C=CCn1c(CCCNC(=O)C(C)(C)C)nc2ccccc21	-3	-13	20
CC1(C)CC(NC(=O)CC2CCCCC2)CC(C)(C)N1	5	2	-2
Cc1noc(C)c1S(=O)(=O)Nc1ccc2c(c1)C(=O)N([C@H](C)CO)C[C@@H](C)[C@H](CN(C)Cc1ccccc1)OCCCC[C@H](C)O2	101*	nt	nt
CNC(=O)C[C@H]1CC[C@H]2[C@H](COc3ccc(NC(=O)Nc4ccc(C)cc4)cc3C(=O)N2C)O1	9	nt	8
O=C(C[C@H]1CC[C@H]2[C@@H](COC[C@H](O)CN2Cc2cc(F)cc(F)c2)O1)Nc1nccs1	96*	nt	21
C[C@H]1CCCCO[C@H](CN(C)Cc2ccncc2)[C@@H](C)CN([C@@H](C)CO)C(=O)c2cc(NC(=O)Nc3ccccc3)ccc2O1	-1	nt	nt
CNC(=O)c1ccsc1NC(=O)c1ccc(S(=O)(=O)N2CCCc3ccccc32)cc1	-1	-8	76*
CO[C@H](CN(C)C(=O)Nc1ccc(C(F)(F)F)cc1)[C@H](C)CN(Cc1ccccc1Cl)[C@H](C)CO	62	nt	-20
COc1ccc(CN(C)C[C@H]2Oc3c(NC(=O)Nc4cccc5ccccc45)cccc3C(=O)N([C@H](C)CO)C[C@H]2C)cc1	2	nt	3
